aDG glyco act: increases alpha dystroglycan glycosylation; activation, % at 10 µM; Pro5-aDG cells, alpha-DG glycosylation AlphaScreen (IIH6); 0% Pro5, 100% B10-LARGE cell signal; actives 0.22% (n = 360,000);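 active = activation of at least 8% versus controls, or a plate z-score of at least 8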;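 note: Pro5 are CHO cells carrying HIG-tagged alpha-DG that lacks glycosylation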
PKA-R2B activ: PKA-R2B complex activation; activation, % at 11.4 µM; PKA-R2B holoenzyme dissociation, Cy5-IP20 fluorescence polarization; R2B truncated from residue 108, S112A mutant; 0% DMSO only, 100% 113 µM cGMP; actives 0.079% (n = 340,000); P22694+P31323;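 active = activation above a cutoff set at the mean over all compounds plus 3 SD, cut at about 18% in these data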;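 note: higher means more holoenzyme dissociation and a rise in polarization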
Target sequence (P31323 whole entry, looked up, other chains not shown, the tested form may be a part): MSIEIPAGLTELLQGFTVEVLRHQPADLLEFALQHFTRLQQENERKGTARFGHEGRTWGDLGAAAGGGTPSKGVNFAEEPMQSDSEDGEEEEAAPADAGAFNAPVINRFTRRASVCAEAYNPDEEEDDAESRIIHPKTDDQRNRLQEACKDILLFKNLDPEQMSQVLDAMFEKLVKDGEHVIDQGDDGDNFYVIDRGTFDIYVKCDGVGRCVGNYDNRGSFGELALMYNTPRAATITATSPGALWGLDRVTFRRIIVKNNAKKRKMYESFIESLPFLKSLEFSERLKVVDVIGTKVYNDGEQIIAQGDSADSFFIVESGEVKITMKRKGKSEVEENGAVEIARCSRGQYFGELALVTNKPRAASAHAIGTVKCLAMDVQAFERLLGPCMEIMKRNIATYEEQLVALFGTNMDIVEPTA
CTSL1 counter: counter-screen for PFM18AAP inhibitors: inhibitors of F. hepatica cathepsin L1; AID 1906; inhibition, % at 5.96 µM; recombinant F. hepatica cathepsin L1, Z-Leu-Arg-MCA fluorescence; actives 0.49% (n = 300,000);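 active = inhibition above the mean of all tested compounds plus 3 SD, set per screening campaign, cut at about 17% in these data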;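 note: 0% = plate median of test compound wells and 100% = 1 µM Z-Phe-Ala-diazomethylketone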
UCH37 inh: inhibitors of human deubiquitinating enzyme UCH37; Q9Y5K5; purified proteasome/UCH37, Ub-AMC cleavage fluorescence; inhibition, % (no concentration beside the values); actives 0.33% (n = 330,000);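 active = mean inhibition over replicate wells above about 20%, limit read from the data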;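 note: 0% = compound-free wells with enzyme and 100% = wells lacking proteasome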
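Material: Human UCH37 enzyme supplied as purified proteasome complex | Schedule: 30 min preincubation with enzyme, 25 min cleavage at room temperature | Detection: AMC fluorescence 355/460 nm | Measure: % inhibition of Ub-AMC cleavage fluorescence | Controls: Wells without proteasome as full block, compound-free enzyme plus substrate as uninhibited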
PKA-R1A activ: activators of PKA-R1A complex; AID 504707; activation, % at 11.4 µM; P00514+P68181; actives 0.083% (n = 340,000); PKA-R1A dissociation, Cy5-IP20 fluorescence polarization; scaled: DMSO 0%, 113 µM cGMP 100%;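 active = percent activation above the mean of all tested compounds plus 3 SD, cut at about 19% in these data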;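 note: higher means more PKAc released from R1A so a rise in polarization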
* hit, by the source's call; nt = not tested or not shown. Shown are actives, neighbours in structure and some others; about 0.94% of the full set was active somewhere.

SMILES	aDG glyco act	PKA-R2B activ	CTSL1 counter	UCH37 inh	PKA-R1A activ
O=C(CNC(=O)c1cccnc1)NN=Cc1cc(Br)c(O)c(Br)c1	nt	nt	nt	-12	nt
CN(C)c1cc(Cl)c2nonc2c1N	0	6	39*	17	-2
CN(C)S(=O)(=O)c1cccc(NC(=S)NN=CC(=O)c2ccccc2)c1	nt	nt	nt	0	nt
CCN(Cc1ccccc1)Cc1c(C)[nH]c2c(C)c(C)ccc2c1=O	0	-1	48*	5	-3
COC(=O)C(=Nc1ccccc1)/C(C(=O)C(=O)N(C)c1ccccc1)=C(/O)c1ccccc1	nt	nt	nt	8	nt
O=C(CSc1ccc2nnc(-c3ccccn3)n2n1)Nc1ccc(F)cc1	0	4	50*	3	4
COc1ccc(-n2c(SCC(=O)N3CCOCC3)nc(O)c(Cc3ccccc3)c2=O)cc1	0	-18	0	30*	-7
Cc1ccc(C(=O)Cn2ncsc2=N)cc1	0	0	62*	1	8
c1ccc(Cc2nnc3sc(C4COc5ccccc5O4)nn23)cc1 (centres undefined)	0	-7	18*	2	1
COc1cc(C(=O)ON=C2C3CC4CC(C3)CC2C4)cc(OC)c1OC	1	-1	36*	2	-3
CC(=NNC(=O)CN1CCOCC1)C(C)(C)C	nt	nt	nt	4	nt
COc1ccc(CC(=O)NN=Cc2ccc(-c3ccc(F)cc3)o2)cc1OC	nt	nt	nt	2	nt
COc1cc(C=NNC(N)=S)ccc1OCc1ccc(C)cc1	nt	nt	nt	3	nt
Cc1cc(C(=O)NN=Cc2ccc3c(c2)OCO3)c(C)n1-c1ccc(F)cc1	nt	nt	nt	-3	nt
CS(=O)(=O)NCCSCc1ccccc1	0	-11	19*	4	-6
CCCN1/C(=C2/SC(=S)N(CC)C2=O)C=Cc2ccccc21	0	-10	30*	4	3
NC(=S)N/N=C/c1ccc2cccc(OCc3ccccc3)c2n1	0	0	18*	nt	-3
Cc1ccsc1C=NNc1nc(=O)[nH]nc1C	nt	nt	nt	15	nt
Oc1ccc(/C=N/NC(=S)N2CCOCC2)cc1	1	-7	17*	nt	-10
CC(Cn1nc([N+](=O)[O-])cc1C)=NNC(=O)c1ccc(O)cc1O	nt	nt	nt	4	nt
O=C(NCc1ccco1)C(Cc1ccccc1)N1C(=O)c2ccccc2C1=O (centres undefined)	0	5	-1	4	1
O=C(NN=C/C=C/c1ccc([N+](=O)[O-])cc1)C1COc2ccccc2O1 (centres undefined)	nt	nt	nt	11	nt
O=C(NC(Cc1ccccc1)C(=O)O)/C(=C/c1ccccc1)NC(=O)c1cccc(Br)c1 (centres undefined)	0	-9	0	31*	-4
CC(=O)n1c(Cl)c(NC(=O)CCl)c2ccccc21	3	4	37*	7	6
O=C(NC1CCCC1)C(c1ccc(F)cc1)N(Cc1ccc(F)cc1)C(=O)CCl (centres undefined)	0	-5	51*	3	-4
SMILES	aDG glyco act	PKA-R2B activ	CTSL1 counter	UCH37 inh	PKA-R1A activ
CCOc1ccc(NC(=O)Cn2c(=O)oc3ccccc32)cc1	0	-5	-3	30*	1
O=C(CCl)NCc1cc(-c2ccc(Cl)cc2)no1	0	4	35*	4	-2
COc1cccc(C=NNC(=O)C(=O)NCc2ccco2)c1OC	nt	nt	nt	3	nt
O=C(NN=Cc1ccccn1)C(=O)N1CCCCCC1	nt	nt	nt	3	nt
CC(CC(=O)Nc1ccccc1C(F)(F)F)=NNC(=O)c1cnccn1	nt	nt	nt	-2	nt
CCC(C)[C@H](NC(=O)[C@@H]1CSC2c3ccccc3C(=O)N21)C(=O)NCC1CCCO1 (some centres undefined)	0	-8	17*	7	0
O=C(Cc1cccc([N+](=O)[O-])c1)Nc1ccc(C(=O)N2CCOCC2)cc1	0	0	nt	29*	7
CC(C)(C=NO)/[N+]([O-])=C/c1ccccc1C(F)(F)F	nt	nt	nt	4	nt
CC(C)CC(NC(=O)c1ccc(Cl)cc1)C(=O)OCC(=O)c1ccc2c(c1)NC(=O)CO2 (centres undefined)	-1	11	25*	5	2
CC1=Nc2ccccc2/C1=C\c1nc(-c2ccccc2)oc1O	0	-3	17*	5	-8
CCOc1cc(N2CCOCC2)c(OCC)cc1NC(=O)COC(=O)c1cc(C)oc1C	0	-2	41*	3	8
Cc1cc2ccccn2c1C(=O)c1cccc([N+](=O)[O-])c1	0	5	-1	4	8

High-throughput results deposited in PubChem by several laboratories.
